Test results reported in ChEMBL document CHEMBL3351797, “Synthesis, in vitro and in silico studies of a PPARγ and GLUT-4 modulator with hypoglycemic effect” (2014).
Activity calls are given as the source filed them. The calls are words filed in the database; no cut-off is given here.

How the values were obtained:
Rattus norvegicus [1] = experiment: Antidiabetic activity in streptozotocin-nicotinamide-induced NIDDM Wistar rat model assessed as reduction in blood glucose level at 5 mg/kg administered intragastrically measured at 1 hr post dose relative to control; type: functional; design: scale not given: the % may be the effect or the level left; settings: route intragastric
Outline: (§1)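 Streptozotocin–nicotinamide-induced diabetic rats received one intragastric dose (test agent 50 mg/Kg; glibenclamide 5 mg/Kg as hypoglycemic control). Blood glucose was sampled at 0, 1, 3, 5 and 7 h after dosing. Change was expressed as percentage variation of glycemia from zero hour, negative meaning a decrease. Values are mean ± SEM (n = 6), compared with a control group.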

Rattus norvegicus [2] = experiment: Antidiabetic activity in streptozotocin-nicotinamide-induced NIDDM Wistar rat model assessed as reduction in blood glucose level at 5 mg/kg administered intragastrically measured at 5 hrs post dose relative to control; type: functional; design: scale not given: the % may be the effect or the level left; settings: route intragastric; outline: as §1
Rattus norvegicus [3] = experiment: Antidiabetic activity in streptozotocin-nicotinamide-induced NIDDM Wistar rat model assessed as reduction in blood glucose level at 5 mg/kg administered intragastrically measured at 7 hrs post dose relative to control; type: functional; design: scale not given: the % may be the effect or the level left; settings: route intragastric; outline: as §1
Rattus norvegicus [4] = experiment: Antidiabetic activity in streptozotocin-nicotinamide-induced NIDDM Wistar rat model assessed as reduction in blood glucose level at 5 mg/kg administered intragastrically measured at 3 hrs post dose relative to control; type: functional; design: scale not given: the % may be the effect or the level left; settings: route intragastric; outline: as §1
Rattus norvegicus [5] = experiment: Antidiabetic activity in streptozotocin-nicotinamide-induced NIDDM Wistar rat model assessed as reduction in blood glucose level at 50 mg/kg administered intragastrically measured at 3 hrs post dose relative to control; type: functional; design: scale not given: the % may be the effect or the level left; settings: route intragastric; outline: as §1
Rattus norvegicus [6] = experiment: Antidiabetic activity in streptozotocin-nicotinamide-induced NIDDM Wistar rat model assessed as reduction in blood glucose level at 50 mg/kg administered intragastrically measured at 7 hrs post dose relative to control; type: functional; design: scale not given: the % may be the effect or the level left; settings: route intragastric; outline: as §1
3T3-L1 [7] = experiment: Increase in Glut-4 mRNA expression mouse 3T3L1 cells at 10 uM after 24 hrs by SYBR Green-based expression analysis relative to control; type: functional
3T3-L1 [8] = experiment: Increase in PPARalpha mRNA expression mouse 3T3L1 cells at 10 uM after 24 hrs by SYBR Green-based expression analysis relative to control; type: functional, cell-based
Rattus norvegicus [9] = experiment: Antidiabetic activity in streptozotocin-nicotinamide-induced NIDDM Wistar rat model assessed as reduction in blood glucose level at 50 mg/kg administered intragastrically measured at 1 hr post dose relative to control; type: functional; design: scale not given: the % may be the effect or the level left; settings: route intragastric; outline: as §1
3T3-L1 [10] = experiment: Increase in PPARgamma mRNA expression mouse 3T3L1 cells at 10 uM after 24 hrs by SYBR Green-based expression analysis relative to control; type: functional
Rattus norvegicus [11] = experiment: Antidiabetic activity in streptozotocin-nicotinamide-induced NIDDM Wistar rat model assessed as reduction in blood glucose level at 50 mg/kg administered intragastrically measured at 5 hrs post dose relative to control; type: functional; design: scale not given: the % may be the effect or the level left; settings: route intragastric; outline: as §1

`COc1ccc(Cl)cc1C(=O)NCCc1ccc(S(=O)(=O)NC(=O)NC2CCCCC2)cc1` [GLYBURIDE] was tested, and the Activity (Rattus norvegicus [1]) was 20.5%, the Activity (Rattus norvegicus [2]) was 37.5% and the Activity (Rattus norvegicus [3]) was 43.6%. For the same compound, the Activity (Rattus norvegicus [4]) was 36.3%.

For `CCOC(=O)COc1ccc(NC(=O)COc2ccc(/C=C3\SC(=O)NC3=O)cc2)cc1`, the Activity (Rattus norvegicus [5]) was 20.5%, the Activity (Rattus norvegicus [6]) was 31% and the “fold change (FC)” value (3T3-L1 [7]) was 2. The Activity (3T3-L1 [8]) was “inactive”, the Activity (Rattus norvegicus [9]) was 4.4% and the “fold change (FC)” value (3T3-L1 [10]) was 2. It also gave an Activity (Rattus norvegicus [11]) of 36.7%.

In the case of `O=C(O)COc1ccc(NC(=O)COc2ccc(/C=C3\SC(=O)NC3=O)cc2)cc1`, the “fold change (FC)” value (3T3-L1 [7]) is reported as 2, the Activity (3T3-L1 [8]) is reported as “inactive” and the “fold change (FC)” value (3T3-L1 [10]) is reported as 2.
